Laboratory results as given in ChEMBL document CHEMBL3045051 (Med Chem Res, 2011).
Calls of active or inactive are those of the source. No cut-off for these calls is given here.

What was measured:
[1] = system: Respiratory syncytial virus; assay: Antiviral activity against Respiratory syncytial virus infected human HeLa cells assessed as inhibition of virus-induced cytopathicity; format: functional, organism-based
In short: (§1)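 Confluent monolayers (feline kidney Crandell, Vero, HEL or HeLa, as named for each virus) were infected with 100 CCID50 of virus and allowed to adsorb for 1 h. Unbound virus was then removed, and cultures were incubated with test compound in serial dilutions (200, 40, 8 … µM). Cytopathicity was scored once untreated infected controls reached complete cytopathic effect.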

[2] = system: Radical scavenging activity; assay: Antioxidant activity assessed as DPPH radical scavenging activity at 1 X 10^-4 M after 20 min; format: functional
In short: (§2)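 Test compound was mixed with DPPH (0.05 and 0.1 mM) in ethanol. Absorbance at 517 nm was read after 20 and 60 min and compared with the NDGA standard, with ethanol as control. Each experiment was run at least in triplicate, and the SD of absorbance was <10% of the mean.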

[3] = system: Mammalian orthoreovirus 1; assay: Antiviral activity against Mammalian orthoreovirus 1 infected VERO cells assessed as inhibition of virus-induced cytopathicity; format: functional, organism-based; in short: as §1
Influenza A virus = assay: Antiviral activity against Unidentified Influenza A virus (H1N2) infected MDCK cells assessed as inhibition of virus-induced cytopathicity; format: functional, organism-based
[4] = system: Radical scavenging activity; assay: Antioxidant activity assessed as DPPH radical scavenging activity at 5 X 10^-5 M after 60 min; format: functional; in short: as §2
Coxsackievirus B4 [5] = assay: Antiviral activity against Human coxsackievirus B4 infected human HeLa cells assessed as inhibition of virus-induced cytopathicity; format: functional, organism-based; in short: as §1
Human alphaherpesvirus 2 = assay: Antiviral activity against Human herpesvirus 2 strain G infected human HEL cells assessed as inhibition of virus-induced cytopathicity; format: functional, organism-based; in short: as §1
Human respirovirus 3 = assay: Antiviral activity against Human parainfluenza virus 3 infected Vero cells assessed as inhibition of virus-induced cytopathicity; format: functional, organism-based; in short: as §1
[6] = system: Vesicular stomatitis virus; assay: Antiviral activity against Vesicular stomatitis virus infected HEL cells assessed as inhibition of virus-induced cytopathicity; format: functional, organism-based
[7] = Antioxidant activity assessed as inhibition of AAPH-induced lipid peroxidation at 1 X 10^-5 M; format: functional
[8] = Antioxidant activity assessed as inhibition of AAPH-induced lipid peroxidation at 1 X 10^-4 M; format: functional
Sindbis virus = assay: Antiviral activity against Sindbis virus infected Hela cells assessed as inhibition of virus-induced cytopathicity; format: functional, organism-based
[9] = system: Radical scavenging activity; assay: Antioxidant activity assessed as DPPH radical scavenging activity at 5 X 10^-5 M after 20 min; format: functional; in short: as §2
Human alphaherpesvirus 1 = assay: Antiviral activity against […] 1 KOS infected in human HEL cells assessed as inhibition of virus-induced cytopathicity; format: functional, organism-based; in short: as §1
[10] = system: Radical scavenging activity; assay: Antioxidant activity assessed as DPPH radical scavenging activity at 1 X 10^-4 M after 60 min; format: functional; in short: as §2
Coxsackievirus B4 [11] = assay: Antiviral activity against Human coxsackievirus B4 infected VERO cells assessed as inhibition of virus-induced cytopathicity; format: functional, organism-based; in short: as §1
Vaccinia virus = assay: Antiviral activity against Vaccinia virus infected human HEL cells assessed as inhibition of virus-induced cytopathicity; format: functional, organism-based; settings: Orthopoxvirus vaccinia
Feline coronavirus = assay: Antiviral activity against Feline coronavirus infected feline kidney crandell cells assessed as inhibition of virus-induced cytopathicity; format: functional, organism-based; in short: as §1
[12] = molecular target: T1, Seed linoleate 13S-lipoxygenase-1 (Glycine max) (UniProt P08170); assay: Inhibition of Glycine max (soybean) lipoxygenase using sodium linoleate as substrate at 1 X 10^-4
T1 sequence (whole entry): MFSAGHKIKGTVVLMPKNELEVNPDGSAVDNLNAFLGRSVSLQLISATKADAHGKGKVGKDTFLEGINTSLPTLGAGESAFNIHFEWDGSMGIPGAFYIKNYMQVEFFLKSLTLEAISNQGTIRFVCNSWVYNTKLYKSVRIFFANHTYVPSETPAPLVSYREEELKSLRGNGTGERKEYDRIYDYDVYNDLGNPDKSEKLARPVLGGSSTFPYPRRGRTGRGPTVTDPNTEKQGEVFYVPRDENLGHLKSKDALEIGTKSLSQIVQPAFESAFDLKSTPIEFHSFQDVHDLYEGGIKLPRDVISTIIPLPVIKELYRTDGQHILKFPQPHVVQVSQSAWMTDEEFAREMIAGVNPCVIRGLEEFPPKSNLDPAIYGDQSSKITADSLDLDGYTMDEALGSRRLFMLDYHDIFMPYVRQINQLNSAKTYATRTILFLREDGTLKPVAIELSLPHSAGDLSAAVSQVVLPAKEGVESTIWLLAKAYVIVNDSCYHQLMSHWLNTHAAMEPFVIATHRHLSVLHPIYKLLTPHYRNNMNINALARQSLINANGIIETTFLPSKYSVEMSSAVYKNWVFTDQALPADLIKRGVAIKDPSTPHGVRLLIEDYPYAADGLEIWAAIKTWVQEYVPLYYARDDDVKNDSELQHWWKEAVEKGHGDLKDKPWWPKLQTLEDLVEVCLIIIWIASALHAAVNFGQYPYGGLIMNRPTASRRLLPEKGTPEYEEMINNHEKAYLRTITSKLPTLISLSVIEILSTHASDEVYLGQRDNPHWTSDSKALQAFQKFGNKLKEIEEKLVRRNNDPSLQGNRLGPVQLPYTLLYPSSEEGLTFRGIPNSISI

[13] = system: Vesicular stomatitis virus; assay: Antiviral activity against Vesicular stomatitis virus infected Hela cells assessed as inhibition of virus-induced cytopathicity; format: functional, organism-based
Punta Toro virus = assay: Antiviral activity against Punta Toro virus infected Hela cells assessed as inhibition of virus-induced cytopathicity; format: functional, organism-based
[14] = molecular target: T2, Seed linoleate 13S-lipoxygenase-1 (Glycine max, UniProt P08170); assay: Inhibition of Glycine max (soybean) lipoxygenase using sodium linoleate as substrate
T2 sequence (P08170 whole entry): T1 sequence (whole entry)

## CC(C(=O)NCCc1ccccc1)c1cccc(C(OC(=O)NCCc2ccccc2)c2ccccc2)c1 (stereo not drawn)
[1]
  Activity: inactive
[2]
  inhibition: inactive
[3]
  Activity: inactive
Influenza A virus
  Activity: inactive
Influenza A virus; H1N1
  Activity: inactive
[4]
  inhibition: 8.5%
Coxsackievirus B4 [5]
  Activity: inactive
Human alphaherpesvirus 2
  Activity: inactive
Human respirovirus 3
  Activity: inactive
[6]
  Activity: inactive
[7]
  inhibition: 22.5%
[8]
  inhibition: 99%
Sindbis virus
  Activity: inactive
[9]
  inhibition: 3.6%
Human alphaherpesvirus 1
  Activity: inactive
[10]
  inhibition: 2.2%
Coxsackievirus B4 [11]
  Activity: inactive
Vaccinia virus
  Activity: inactive
Feline coronavirus
  Activity: inactive
[12]
  inhibition: 18.9%
[13]
  Activity: inactive
Punta Toro virus
  Activity: inactive

## CC(C(=O)NOCc1ccccc1)c1cccc(C(OC(=O)NOCc2ccccc2)c2ccccc2)c1 (stereo not drawn)
[1]
  Activity: inactive
[2]
  inhibition: inactive
[3]
  Activity: inactive
Influenza A virus
  Activity: inactive
Influenza A virus; H1N1
  Activity: inactive
[4]
  inhibition: 5.6%
Coxsackievirus B4 [5]
  Activity: inactive
Human alphaherpesvirus 2
  Activity: inactive
Human respirovirus 3
  Activity: inactive
[6]
  Activity: inactive
[7]
  inhibition: 49.2%
[8]
  inhibition: 99.3%
Sindbis virus
  Activity: inactive
[9]
  inhibition: 3.4%
Human alphaherpesvirus 1
  Activity: inactive
[10]
  inhibition: inactive
Coxsackievirus B4 [11]
  Activity: inactive
Vaccinia virus
  Activity: inactive
Feline coronavirus
  Activity: inactive
[12]
  inhibition: 40.8%
[13]
  Activity: inactive
Punta Toro virus
  Activity: inactive

## CC(C(=O)O)c1cccc(C(=O)c2ccccc2)c1 (stereo not drawn) [KETOPROFEN]
[1]
  Activity: inactive
[2]
  inhibition: 8.1%
[3]
  Activity: inactive
Influenza A virus
  Activity: inactive
Influenza A virus; H1N1
  Activity: inactive
[4]
  inhibition: 3.1%
Coxsackievirus B4 [5]
  Activity: inactive
Human alphaherpesvirus 2
  Activity: inactive
Human respirovirus 3
  Activity: inactive
[6]
  Activity: inactive
Sindbis virus
  Activity: inactive
[14]
  IC50: 130 µM
[9]
  inhibition: 6.4%
Human alphaherpesvirus 1
  Activity: inactive
[10]
  inhibition: 7.2%
Coxsackievirus B4 [11]
  Activity: inactive
Vaccinia virus
  Activity: inactive
Feline coronavirus
  Activity: inactive
[13]
  Activity: inactive
Punta Toro virus
  Activity: inactive

## CC(C(=O)NC1CCCCC1)c1cccc(C(OC(=O)NC2CCCCC2)c2ccccc2)c1 (stereo not drawn)
[1]
  Activity: inactive
[2]
  inhibition: inactive
[3]
  Activity: inactive
Influenza A virus
  Activity: inactive
Influenza A virus; H1N1
  Activity: inactive
[4]
  inhibition: 3.1%
Coxsackievirus B4 [5]
  Activity: inactive
Human alphaherpesvirus 2
  Activity: inactive
Human respirovirus 3
  Activity: inactive
[6]
  Activity: inactive
[7]
  inhibition: 5.4%
[8]
  inhibition: 96.1%
Sindbis virus
  Activity: inactive
[9]
  inhibition: 2%
Human alphaherpesvirus 1
  Activity: inactive
[10]
  inhibition: inactive
Coxsackievirus B4 [11]
  Activity: inactive
Vaccinia virus
  Activity: inactive
Feline coronavirus
  Activity: inactive
[12]
  inhibition: 22.7%
[13]
  Activity: inactive
Punta Toro virus
  Activity: inactive

## CCONC(=O)OC(c1ccccc1)c1cccc(C(C)C(=O)NOCC)c1 (stereo not drawn)
[1]
  Activity: inactive
[2]
  inhibition: 2.3%
[3]
  Activity: inactive
Influenza A virus
  Activity: inactive
Influenza A virus; H1N1
  Activity: inactive
[4]
  inhibition: 3.7%
Coxsackievirus B4 [5]
  Activity: inactive
Human alphaherpesvirus 2
  Activity: inactive
Human respirovirus 3
  Activity: inactive
[6]
  Activity: inactive
[7]
  inhibition: inactive
[8]
  inhibition: 54.5%
Sindbis virus
  Activity: inactive
[9]
  inhibition: 2.5%
Human alphaherpesvirus 1
  Activity: inactive
[10]
  inhibition: 1.1%
Coxsackievirus B4 [11]
  Activity: inactive
Vaccinia virus
  Activity: inactive
Feline coronavirus
  Activity: inactive
[12]
  inhibition: 22.3%
[13]
  Activity: inactive
Punta Toro virus
  Activity: inactive
